Experimental data collected from several papers.
Compare with care: the assays were run in different laboratories.
Target: Cyclin-G-associated kinase (GAK, Homo sapiens, UniProt O14976)
One construct used (O14976 1-1311): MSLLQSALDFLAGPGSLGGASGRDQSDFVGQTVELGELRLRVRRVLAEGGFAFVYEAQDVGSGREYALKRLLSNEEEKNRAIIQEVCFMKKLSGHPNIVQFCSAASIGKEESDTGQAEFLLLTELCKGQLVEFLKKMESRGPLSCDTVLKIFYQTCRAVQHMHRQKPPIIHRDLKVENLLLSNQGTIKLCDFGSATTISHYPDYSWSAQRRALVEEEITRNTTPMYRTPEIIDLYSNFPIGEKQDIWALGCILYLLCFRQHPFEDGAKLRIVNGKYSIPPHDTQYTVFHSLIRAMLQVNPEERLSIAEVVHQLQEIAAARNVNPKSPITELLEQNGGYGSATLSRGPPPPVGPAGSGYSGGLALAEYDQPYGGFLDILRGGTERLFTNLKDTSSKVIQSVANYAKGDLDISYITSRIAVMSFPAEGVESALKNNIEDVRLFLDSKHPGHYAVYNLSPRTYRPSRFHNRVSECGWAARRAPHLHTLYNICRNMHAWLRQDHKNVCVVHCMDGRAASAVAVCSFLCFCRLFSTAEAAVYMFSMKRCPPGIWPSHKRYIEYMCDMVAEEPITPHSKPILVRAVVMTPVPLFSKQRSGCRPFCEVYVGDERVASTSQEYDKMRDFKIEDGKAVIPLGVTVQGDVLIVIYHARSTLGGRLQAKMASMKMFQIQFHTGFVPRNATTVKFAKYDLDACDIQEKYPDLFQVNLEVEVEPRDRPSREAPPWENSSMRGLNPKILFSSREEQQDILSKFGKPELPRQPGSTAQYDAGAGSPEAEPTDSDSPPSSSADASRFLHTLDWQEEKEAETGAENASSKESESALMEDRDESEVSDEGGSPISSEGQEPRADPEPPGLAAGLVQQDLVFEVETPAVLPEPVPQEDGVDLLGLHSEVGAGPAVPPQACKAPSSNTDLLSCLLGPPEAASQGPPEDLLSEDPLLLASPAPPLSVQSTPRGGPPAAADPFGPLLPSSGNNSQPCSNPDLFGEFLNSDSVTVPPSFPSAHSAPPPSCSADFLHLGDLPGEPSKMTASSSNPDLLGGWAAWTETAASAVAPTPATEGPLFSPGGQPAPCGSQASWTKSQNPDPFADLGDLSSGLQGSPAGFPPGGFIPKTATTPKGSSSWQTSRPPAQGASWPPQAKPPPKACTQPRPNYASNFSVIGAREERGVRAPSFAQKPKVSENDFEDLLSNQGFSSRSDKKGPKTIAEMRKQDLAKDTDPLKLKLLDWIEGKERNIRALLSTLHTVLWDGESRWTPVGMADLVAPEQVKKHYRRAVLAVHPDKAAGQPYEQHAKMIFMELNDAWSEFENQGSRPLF

| SMILES | assay | setting | remaining binding |
| --- | --- | --- | --- |
| CC(C)(O)c1cncc(-c2nc3ccc(F)cc3n2C2CC2)c1 | cell-free assay, competition with immobilised ligand | 1 µM | 100% |
| COc1ncc2cc3ccccc3nc2c1C#N | cell-free assay, competition with immobilised ligand | 5 µM | 87% |
| C[C@@H](c1ccc(-n2cnc3c(N)ncnc32)cc1)N1CCc2nn(C)c(Cc3ccccc3)c2C1=O | binding, competition with immobilised ligand | 0.1 µM | 99% |
| O=C(c1ccc(Nc2ncc(Cl)c(-c3ccc(Cl)s3)n2)cc1)N1CCC(N2CCCC2)CC1 | binding, competition with immobilised ligand | 1 µM | 23% |
| F[C@@H]1CCN(c2nccc(-c3cnn4ncccc34)n2)C1 | binding | 1 µM | 85% |
| Cn1nc(C(F)(F)F)cc1-c1cnc(N2CCc3cc(S(=O)(=O)Nc4c(F)cc(Cl)cc4F)cc(N4CCCC4=O)c32)nc1 | cell-free assay, competition with immobilised ligand | 1 µM | 94% |
| Cc1cnc(Nc2ccc(C(=O)N3CCC(N4CCCC4)CC3)cc2)nc1-c1cc2ccccc2s1 | binding, competition with immobilised ligand | 1 µM | 8.2% |
| COc1cnc(Nc2cccc(S(N)(=O)=O)c2)nc1N1CCN(c2ccccc2)C(=O)C1 | binding, competition with immobilised ligand | 1 µM | 57% |
| CN(CCCC(F)(F)F)c1nccc(-c2cnn3ncccc23)n1 | binding | 1 µM | 100% |
| C[C@@H](c1cccc(C#N)c1)n1cc(Cl)cc(C(N)=O)c1=N | cell-free assay, competition with immobilised ligand | 1 µM | 100% |
| O=C(c1ccc(Nc2ncc(Cl)c(-c3cc4ccccc4s3)n2)cc1)N1CCC(N2CCCC2)CC1 | binding, competition with immobilised ligand | 1 µM | 48% |
| C[C@@H]1CCN(c2nccc(-c3cnn4ncccc34)n2)C1 | binding | 1 µM | 40% |
| COc1cnc(Nc2cccc(S(N)(=O)=O)c2)nc1N1CCN(c2ccccc2)CC1 | binding, competition with immobilised ligand | 1 µM | 85% |
| CN1CCN(c2cnc3c(C4CCN(C(=O)c5ccc(OC(F)(F)F)cc5N)CC4)ncnc3c2)CC1 | cell-free assay, competition with immobilised ligand | 1 µM | 100% |
| CN(C)c1nccc(-c2cnc3ncccn23)n1 | binding | 1 µM | 72% |
| O=C(O)c1cc(-c2ccc(C3CCNCC3)cc2)c2ccc(-c3ccc(C(F)(F)F)cc3)cc2c1 | cell-free assay, competition with immobilised ligand | 1 µM | 100% |
| O=C(NCC1CCOCC1)c1n[nH]cc1NC(=O)c1c(F)cccc1F | binding, competition with immobilised ligand | 1 µM | 88% |
| O=C(NC[C@@H]1[C@H]2CN(C(=O)OCc3cc(C(F)(F)F)cc(C(F)(F)F)c3)C[C@@H]12)c1ccc2[nH]nnc2c1 | cell-free assay, competition with immobilised ligand | 1 µM | 91% |
| c1cnn2ncc(-c3ccnc(N4CCC45COC5)n3)c2c1 | binding | 1 µM | 56% |
| c1cncc(-c2cccc(Nc3nccc(NC4CCCCC4)n3)c2)c1 | binding, competition with immobilised ligand | 10 µM | 42% |
| CN(c1nccc(-c2cnn3ncccc23)n1)C1CC1 | binding | 1 µM | 100% |
| FC(F)(F)Oc1cccc(-c2cnc3ccc(-c4ccncc4)nn23)c1 | cell-free assay, competition with immobilised ligand | 5 µM | 9.7% |
